According to ChEMBL document CHEMBL3407477, “Synthesis and biological evaluation of compact, conformationally constrained bifunctional opioid agonist - neurokinin-1 antagonist peptidomimetics” (Eur J Med Chem, 2015):
Active and inactive are the calls of the source.

Tests used:
Substance-P receptor [1] = target: T1, Substance-P receptor (Homo sapiens, UniProt P25103); assay: Displacement of [3H]SP from human NK1 receptor expressed in CHO cells after 20 mins by liquid scintillation counting analysis; assay type: cell-based
T1 sequence (P25103 whole entry): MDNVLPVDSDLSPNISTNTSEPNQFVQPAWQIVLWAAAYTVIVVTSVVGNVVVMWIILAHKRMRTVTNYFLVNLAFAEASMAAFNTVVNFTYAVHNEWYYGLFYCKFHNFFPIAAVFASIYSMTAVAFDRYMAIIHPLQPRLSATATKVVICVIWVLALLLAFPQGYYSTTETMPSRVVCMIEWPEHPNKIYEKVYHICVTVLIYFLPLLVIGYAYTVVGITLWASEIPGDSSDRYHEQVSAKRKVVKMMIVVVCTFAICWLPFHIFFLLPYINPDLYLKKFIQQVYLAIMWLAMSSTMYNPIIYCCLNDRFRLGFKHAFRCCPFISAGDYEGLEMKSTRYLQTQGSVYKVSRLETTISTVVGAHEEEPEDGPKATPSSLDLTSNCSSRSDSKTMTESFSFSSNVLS
How it was run: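 Membranes from hNK1/CHO cells (20 µg) were incubated with 0.4 nM [3H]SP and six test concentrations in duplicate. Buffer was 50 mM Tris pH 7.4 with 5 mM MgCl2, bacitracin, bestatin, captopril and PMSF, for 20 min at 25 °C. Nonspecific binding was defined with 10 µM SP. Samples were filtered on PEI-soaked GF/B, counted by scintillation, three independent experiments. Ki by Cheng-Prusoff from nonlinear-regression IC50.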

[2] = target: Mu-type opioid receptor (Cavia porcellus) (UniProt P97266); assay: Partial agonist activity at MOR in guinea pig ileum; assay type: tissue-based
Chain of Mu-type opioid receptor (Cavia porcellus) (P97266 whole entry): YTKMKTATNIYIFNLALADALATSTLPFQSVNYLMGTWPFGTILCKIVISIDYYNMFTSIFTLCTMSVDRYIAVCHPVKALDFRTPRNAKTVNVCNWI
How it was run: (§1)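 Isolated guinea pig ileum (MOR) and mouse vas deferens (DOR) bioassays. A [Leu5]enkephalin standard dose-response curve was run on each tissue preparation, and test IC50 values were normalized to it. Values are means of 3-4 experiments.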

[3] = target: Mu-type opioid receptor (Cavia porcellus) (UniProt P97266); assay: Antagonist activity at MOR in guinea pig ileum; assay type: tissue-based
[4] = target: Delta-type opioid receptor (Mus musculus, UniProt P32300); assay: Activation of DOR in mouse vas deferens; how it was run: as §1
Chain of Delta-type opioid receptor (Mus musculus, UniProt P32300) (P32300 whole entry): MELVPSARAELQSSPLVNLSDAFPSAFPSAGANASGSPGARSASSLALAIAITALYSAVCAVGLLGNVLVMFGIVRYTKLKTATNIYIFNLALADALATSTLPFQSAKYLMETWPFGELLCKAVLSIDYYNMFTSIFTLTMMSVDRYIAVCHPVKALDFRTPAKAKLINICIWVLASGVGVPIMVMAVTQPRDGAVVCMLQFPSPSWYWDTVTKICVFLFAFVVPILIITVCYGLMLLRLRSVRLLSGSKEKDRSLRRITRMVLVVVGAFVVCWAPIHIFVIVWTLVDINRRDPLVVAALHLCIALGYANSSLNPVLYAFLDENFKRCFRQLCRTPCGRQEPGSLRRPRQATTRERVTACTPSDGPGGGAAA

Rattus norvegicus [5] = species: Rattus norvegicus; assay: Antinociceptive activity in Wistar rat at 0.001 to 0.1 nmol, it after 30 mins by tail flick test; assay type: functional, organism-based
How it was run: (§2)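 Naive male Wistar rats (250-300 g) with i.t. catheters received a single i.t. injection in water for injection (5 µl plus 10 µl flush), 7 days after catheter implantation. Tail-flick latency to a light-bulb heat stimulus at two-thirds of tail length was read 30 min post-dose (timepoints up to 180 min), with a 9 s cut-off. Data are %MPE = (TL-BL)/(cut-off-BL)×100, 7-12 rats/group, ANOVA with Bonferroni.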

Rattus norvegicus [6] = species: Rattus norvegicus; assay: Selectivity ratio of Ki for rat brain DOR to Ki for rat brain MOR
Rattus norvegicus [7] = species: Rattus norvegicus; assay: Antiallodynic effect in Wistar rat chronic constriction injury model at 0.001 to 1 nmol, it measured 7 days post CCI challenge by Von Frey test; assay type: functional, organism-based
How it was run: (§3)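 Male Wistar rats (300-350 g) with i.t. catheters (L4-L6) had CCI made by four loose silk ligatures on the right sciatic nerve. On day 7 they received a single i.t. dose in water for injection. Mechanical allodynia was measured 30 min later with an automatic von Frey device (0.5-26 g) on the midplantar hind paw. Data are %MPE, 6-12 rats/group, ANOVA with Bonferroni.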

Rattus norvegicus [8] = species: Rattus norvegicus; assay: Reduction of hyperalgesia in Wistar rat chronic constriction injury model at 1 nmol, it measured 7 days post CCI challenge by cold plate test; assay type: functional, organism-based
How it was run: (§4)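 In catheterized male Wistar rats with sciatic CCI, a single i.t. dose in water for injection was given on day 7. Thermal hyperalgesia was measured 30 min later as latency to hind-paw shake on a 5 °C cold plate. Data are %MPE, 6-12 rats/group, ANOVA with Bonferroni.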

[9] = target: Delta-type opioid receptor (Rattus norvegicus, UniProt P33533); assay: Displacement of [3H]DSLET from rat brain DOR after 2 hrs
Chain of Delta-type opioid receptor (Rattus norvegicus, UniProt P33533) (P33533 whole entry): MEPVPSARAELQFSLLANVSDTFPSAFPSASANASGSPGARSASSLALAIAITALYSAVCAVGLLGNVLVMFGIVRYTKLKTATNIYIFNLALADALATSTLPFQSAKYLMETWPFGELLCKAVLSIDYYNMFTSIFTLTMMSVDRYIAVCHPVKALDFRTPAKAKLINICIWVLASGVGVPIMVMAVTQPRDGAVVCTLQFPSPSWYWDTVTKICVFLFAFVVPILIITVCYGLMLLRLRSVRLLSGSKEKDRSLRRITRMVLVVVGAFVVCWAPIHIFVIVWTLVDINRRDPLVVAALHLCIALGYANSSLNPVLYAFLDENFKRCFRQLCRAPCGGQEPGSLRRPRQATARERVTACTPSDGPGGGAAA
How it was run: (§5)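 Rat brain membranes were incubated 2 h at 0 °C with 0.72 nM [3H]DAMGO (MOR) or 0.78 nM [3H]DSLET (DOR). IC50 came from log-dose displacement curves.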

Mu-type opioid receptor [10] = target: Mu-type opioid receptor (Rattus norvegicus, UniProt P33535); assay: Displacement of [3H]DAMGO from rat brain MOR after 2 hrs; how it was run: as §5
Chain of Mu-type opioid receptor (Rattus norvegicus, UniProt P33535) (P33535 whole entry): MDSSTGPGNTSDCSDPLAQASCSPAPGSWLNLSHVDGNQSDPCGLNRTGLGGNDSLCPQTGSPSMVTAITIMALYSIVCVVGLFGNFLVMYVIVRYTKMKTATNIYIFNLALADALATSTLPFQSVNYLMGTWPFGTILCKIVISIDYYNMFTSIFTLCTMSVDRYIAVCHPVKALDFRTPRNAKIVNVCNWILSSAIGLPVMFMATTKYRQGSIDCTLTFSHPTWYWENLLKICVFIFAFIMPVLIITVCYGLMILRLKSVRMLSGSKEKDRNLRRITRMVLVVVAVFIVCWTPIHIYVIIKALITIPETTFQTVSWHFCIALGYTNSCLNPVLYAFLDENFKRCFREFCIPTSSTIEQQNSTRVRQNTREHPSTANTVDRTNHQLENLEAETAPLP

Mu-type opioid receptor [11] = target: Mu-type opioid receptor (Cavia porcellus, UniProt P97266); assay: Activation of MOR in guinea pig ileum; assay type: tissue-based; how it was run: as §1
Chain of Mu-type opioid receptor (Cavia porcellus, UniProt P97266) (P97266 whole entry): as the sequence (P97266 whole entry) above

Substance-P receptor [12] = target: T1, Substance-P receptor; assay: Antagonist activity at human NK1 receptor expressed in CHO cells by luminescence assay in presence of SP peptide; assay type: cell-based; conditions: read-out: pA2 (converted)
Rattus norvegicus [13] = assay: Antiallodynic effect in Wistar rat chronic constriction injury model assessed as tolerance to neuropathic pain at 3.5 nmol, it qd for 6 days administered from 7 days post CCI challenge to day 13 by Von Frey test; assay type: functional, organism-based
How it was run: (§6)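 CCI Wistar rats received once-daily i.t. injections (morphine 3.5 nmol, hybrids 1 nmol, in water for injection) from day 7 to day 13 after CCI. Von Frey and 5 °C cold plate tests were run 30 min after each dose. Data are %MPE and AUC, 12-16 rats/group, ANOVA with Bonferroni.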

Rattus norvegicus [14] = assay: Antiallodynic effect in it dosed Wistar rat measured 7 days post CCI challenge by Von Frey test; assay type: functional; how it was run: as §3
Rattus norvegicus [15] = assay: (§7) Antiallodynic effect in Wistar rat chronic constriction injury model assessed as cross tolerance developement pretreated with H-Dmt-D-Arg-Aba-Gly-NMe-3',5'-(CF3)2-Bn at 1 nmol, it qd for 6 days administered from 7 days post CCI challenge to day 13 measured 30 mins post morphine challenge by cold plate test; assay type: functional, organism-based
How it was run: (§8)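 CCI Wistar rats were made tolerant by 6 days of once-daily i.t. dosing (morphine 3.5 nmol or hybrid 1 nmol). On day 13 they received a single i.t. challenge (morphine 3.5 nmol or hybrid 1 nmol) against repeated-vehicle controls. Von Frey and cold plate tests were run 30 min later. Data are %MPE, 6-8 rats/group, ANOVA with Bonferroni.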

Rattus norvegicus [16] = assay: Antinociceptive activity in it dosed Wistar rat after 30 mins by tail flick test; assay type: functional; how it was run: as §2
Rattus norvegicus [17] = assay: Antiallodynic effect in Wistar rat chronic constriction injury model assessed as tolerance to neuropathic pain at 3.5 nmol, it qd for 6 days administered from 7 days post CCI challenge to day 13 by cold plate test; assay type: functional, organism-based; how it was run: as §6
Rattus norvegicus [18] = assay: Antiallodynic effect in Wistar rat chronic constriction injury model assessed as cross tolerance developement pretreated with H-Dmt-D-Arg-Aba-beta-Ala-NMe-Bn at 1 nmol, it qd for 6 days administered from 7 days post CCI challenge to day 13 measured 30 mins post morphine challenge by cold plate test; assay type: functional, organism-based; how it was run: as §8
Rattus norvegicus [19] = species: Rattus norvegicus; assay: Antiallodynic effect in Wistar rat chronic constriction injury model at 0.35 to 35 nmol, it measured 7 days post CCI challenge by Von Frey test; assay type: functional, organism-based; how it was run: as §3
Rattus norvegicus [20] = assay: Antiallodynic effect in Wistar rat chronic constriction injury model assessed as cross tolerance developement pretreated with H-Dmt-D-Arg-Aba-beta-Ala-NMe-Bn at 1 nmol, it qd for 6 days administered from 7 days post CCI challenge to day 13 measured 30 mins post morphine challenge by Von Frey test; assay type: functional, organism-based; how it was run: as §8
Rattus norvegicus [21] = assay: Reduction of hyperalgesia in it dosed Wistar rat measured 7 days post CCI challenge by cold plate test; assay type: functional; how it was run: as §4
Rattus norvegicus [22] = assay: as §7, with “Von frey” for “cold plate”; assay type: functional, organism-based; how it was run: as §8
Rattus norvegicus [23] = species: Rattus norvegicus; assay: Toxicity in Wistar rat chronic constriction injury model at 1 nmol, it measured 7 days post CCI challenge; assay type: organism-based; conditions: in vivo, icv_or_intrathecal, 168 h

`Cc1cc(O)cc(C)c1C[C@H](N)C(=O)N[C@H](CCCNC(=N)N)C(=O)N[C@H]1Cc2ccccc2CN(CCC(=O)N(Cc2cc(C(F)(F)F)cc(C(F)(F)F)c2)CC(C)C)C1=O` was tested, and the Ki (Substance-P receptor [1]) was 743 nM.

In the case of `Cc1cc(O)cc(C)c1C[C@H](N)C(=O)N[C@H](CCCNC(=N)N)C(=O)N[C@H]1Cc2ccccc2CN(CC(=O)N(Cc2cc(C(F)(F)F)cc(C(F)(F)F)c2)CC(C)C)C1=O`, the Ki (Substance-P receptor [1]) is reported as 35 nM, the Activity [2] is reported as 19.7 nM and the Ke [3] is reported as 12.7 nM. The IC50 [4] was 14.5 nM.

For `Cc1cc(O)cc(C)c1C[C@H](N)C(=O)N[C@H](CCCNC(=N)N)C(=O)N[C@H]1Cc2ccccc2CN(CC(N)=O)C1=O`, the Activity (Rattus norvegicus [5]) was “Active”, the Ratio Ki (Rattus norvegicus [6]) was 4 and the Activity (Rattus norvegicus [7]) was “Active”. The Activity (Rattus norvegicus [8]) was “Active”.

Compound `Cc1cc(O)cc(C)c1C[C@H](N)C(=O)N[C@H](CCCNC(=N)N)C(=O)N[C@H]1Cc2ccccc2CN(CC(=O)NCc2ccccc2)C1=O` has a Ki (Substance-P receptor [1]) of 6190 nM, a Ki [9] of 0.62 nM and a Ratio Ki (Rattus norvegicus [6]) of 4.4. The Ki (Mu-type opioid receptor [10]) was 0.14 nM, the IC50 (Mu-type opioid receptor [11]) was 4.44 nM and the IC50 [4] was 3.5 nM.

In the case of `Cc1cc(O)cc(C)c1C[C@H](N)C(=O)N[C@H](CCCNC(N)=O)C(=O)N[C@H]1Cc2ccccc2CN(CCC(=O)N(C)Cc2cc(C(F)(F)F)cc(C(F)(F)F)c2)C1=O`, the Ki (Substance-P receptor [1]) is reported as 34.7 nM, the Kb (Substance-P receptor [12]) is reported as 537 nM and the Ki [9] is reported as 0.55 nM. The Ratio Ki (Rattus norvegicus [6]) was 1.5, the Ki (Mu-type opioid receptor [10]) was 0.37 nM and the IC50 (Mu-type opioid receptor [11]) was 2.03 nM. The IC50 [4] was 1.06 nM.

In the case of `CN1CC[C@]23c4c5ccc(O)c4O[C@H]2[C@@H](O)C=C[C@H]3[C@H]1C5` [MORPHINE], the Activity (Rattus norvegicus [13]) is reported as “Active”, the ED50 (Rattus norvegicus [14]) is reported as 6.25 nmol and the Activity (Rattus norvegicus [15]) is reported as “inactive”. For the same compound, the ED50 (Rattus norvegicus [16]) was 0.49 nmol, the Activity (Rattus norvegicus [17]) was “Active” and the Activity (Rattus norvegicus [18]) was “inactive”. For the same compound, the Activity (Rattus norvegicus [19]) was “Active”, the Activity (Rattus norvegicus [20]) was “inactive” and the ED50 (Rattus norvegicus [21]) was 377 nmol. The Activity (Rattus norvegicus [8]) was “Active” and the Activity (Rattus norvegicus [22]) was “inactive”.

With `Cc1cc(O)cc(C)c1C[C@H](N)C(=O)N[C@H](CCCN=C(N)N)C(=O)N[C@H]1Cc2ccccc2CN(CC(N)=O)C1=O` the Activity (Rattus norvegicus [23]) was “Toxic”.
